Activity calls are given as the source filed them. The rule behind the calls is not given here.
What was measured:
[1] = Pharmacokinetic parameter AUC was evaluated in Hp-beta-CD solution; format: ADME
Outline: (§1)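 Fasted male Wistar rats, groups of 3–4, given a single oral 20 mg/kg dose in the stated vehicle. Heparinized plasma was collected from an implanted jugular-vein cannula at serial times out to 24 h, kept frozen, and assayed by validated HPLC-fluorescence. Cmax, tmax, AUC(0–∞) and terminal t1/2 were obtained by noncompartmental analysis. Values are means (%RSD).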

[2] = system: Mus musculus; experiment: Concentration in forebrain after intravenous injection evaluated after 10 min. at a dose of 10 mg/kg; Below low level of detection; format: functional, organism-based; set-up: dose 10 mg/kg
Outline: (§2)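 Ex vivo binding: mice were dosed iv with compound or vehicle, given either as saline or as 10% EtOH–60% propylene glycol–30% saline. Forebrains were taken at 5, 10 or 20 min, homogenized in HEPES buffer with bacitracin at pH 7.2, and incubated with 50 pM [125I]BH-CCK8s for 2 h at 22 °C. After filtration, bound radioligand was gamma-counted and read against calibration curves prepared in vehicle tissue. Detection limit was about 1 pmol/forebrain. n = 3–13.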

[3] = system: Mus musculus; experiment: Concentration in forebrain after intravenous injection evaluated after 20 min. at a dose of 10 mg/kg; format: functional; outline: as §2
[4] = Maximum plasma concentration was evaluated in Hp-beta-CD solution at a dose of 20 mg/kg orally; format: ADME, organism-based; set-up: dose 20 mg/kg, route oral; settings: po; outline: as §1
[5] = Maximum plasma concentration was evaluated in saline solution at a dose of 20 mg/kg orally; format: ADME, organism-based; set-up: dose 20 mg/kg, route oral; settings: po; outline: as §1
[6] = Absolute oral bioavailability was evaluated in Hp-beta-CD solution at a dose of 20 mg/kg orally; format: ADME, organism-based; settings: eutheria, in vivo
Outline: (§3)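 Fasted male Wistar rats, groups of 3–4, given a single 20 mg/kg dose po or iv in the stated vehicle. Heparinized plasma was drawn from a jugular-vein cannula at serial times out to 24 h and assayed by validated HPLC-fluorescence. Absolute bioavailability is the dose-normalized ratio of AUC after po dosing to AUC after iv dosing.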

[7] = Pharmacokinetic parameter tmax was evaluated in saline solution at a dose of 20 mg/kg orally; format: ADME, organism-based; set-up: dose 20 mg/kg, route oral; settings: in vivo, po; outline: as §1
[8] = system: Mus musculus; experiment: Concentration in forebrain after intravenous injection evaluated after 5 min. at a dose of 10 mg/kg; format: functional; outline: as §2
[9] = Pharmacokinetic parameter AUC was evaluated in saline solution at a dose of 20 mg/kg orally; format: ADME, organism-based; set-up: dose 20 mg/kg, route oral; settings: in vivo, po; outline: as §1
[10] = Pharmacokinetic parameter tmax was evaluated in Hp-beta-CD solution at a dose of 20 mg/kg orally; format: ADME, organism-based; set-up: dose 20 mg/kg, route oral; settings: in vivo, po; outline: as §1
[11] = Absolute oral bioavailability was evaluated in saline solution at a dose of 20 mg/kg orally; format: ADME, organism-based; settings: eutheria, in vivo; outline: as §3

Question: Which AUC [1] does the source give for `C[C@](Cc1c[nH]c2ccccc12)(NC(=O)OC1[C@H]2C[C@@H]3C[C@@H](C[C@H]1C3)C2)C(=O)NC[C@H](NC(=O)CCC(=O)O)c1ccccc1` (stereo partly specified) [CI-988] here?
Answer: 2.3 ng·h/mL

Question: And the Brain level [2]?
Answer: inactive

Question: And the Brain level [3]?
Answer: 8 pmol/forebrain

Question: And the Cmax [4]?
Answer: 5 ng/mL

Question: And the Cmax [5]?
Answer: 32 ng/mL

Question: And the bioavailability [6]?
Answer: < 1%

Question: And the Tmax [7]?
Answer: 2.3 h

Question: And the Brain level [8]?
Answer: 10 pmol/forebrain

Question: And the AUC [9]?
Answer: 134 ng·h/mL

Question: What about the Tmax [10] of the same compound?
Answer: 0.25 h

Question: And the bioavailability [11]?
Answer: 3.2%
